From ChEMBL document CHEMBL1126849, “Synthesis of A-ring fluorinated derivatives of (17 alpha,20E/Z)-[125I]iodovinylestradiols: effect on receptor binding and receptor-mediated target tissue uptake” (J Med Chem, 1993)

Assays:
Rattus norvegicus [1] = assay: Biodistribution in liver of immature female rat after 1 hr administration of 3 micro Ci (111 kBq) in the presence of (+E2); type: ADME, organism-based; conditions: in vivo
Summary of the method: (§1)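 Immature female Long Evans rats (21–24 days, 45–70 g), unanesthetized in retention cages, given 3 µCi (111 kBq) 125I-labeled steroid i.v. via lateral tail vein. Vehicle was ethanol diluted in saline containing 1% Tween-80, giving 9% ethanol final. The blocking group received 60 µg unlabeled estradiol co-injected. Rats were killed under ether by axillary bleeding, and tissues were KCl-washed and gamma-counted. Data are %ID/g, mean ± SE, n=3–5.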

Rattus norvegicus [2] = assay: Biodistribution in lungs of immature female rat after 3 hour administration of 3 micro Ci (111 kBq) in the absence of 60 microg estradiol; type: ADME, organism-based, Lung; conditions: in vivo
Summary of the method: (§2)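 Immature female Long Evans rats (21–24 days, 45–70 g), three to five per group, given 125I-labeled steroid (3 μCi, 111 kBq) by lateral tail vein without anesthesia. Vehicle: ethanol diluted in saline with 1% Tween-80, final ethanol 9%, 0.22 μm filtered. +E2 groups received 60 μg unlabeled estradiol co-injected. Killed under ether at set times; tissues KCl-washed, blotted, weighed, gamma counted; %ID/g, mean with SE.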

Rattus norvegicus [3] = assay: Biodistribution in uterus / spleen, muscle, lungs of immature female rat after 1 hr administration of 3 micro Ci (111 kBq) in the absence of 60 microg estradiol; type: ADME, organism-based; conditions: in vivo
Summary of the method: (§3)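 Same in vivo procedure: immature female Long Evans rats (21–24 days), three to five per group, 3 μCi (111 kBq) tracer i.v. via tail vein in 9% ethanol/saline/1% Tween-80, ± 60 μg estradiol co-injected at 1 h. Uterus %ID/g (gamma counting) divided by blood, or by nontarget organ (muscle, spleen, lungs), %ID/g to give ratios.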

Rattus norvegicus [4] = assay: Biodistribution in kidney of immature female rat after 3 hour administration of 3 micro Ci (111 kBq) in the absence of 60 microg estradiol; type: ADME, organism-based; conditions: in vivo; summary of the method: as §1
Rattus norvegicus [5] = assay: Biodistribution in muscle of immature female rat after 5 hour administration of 3 micro Ci (111 kBq) in the absence of 60 microg estradiol; type: ADME, organism-based, Muscle tissue; conditions: in vivo; summary of the method: as §2
Rattus norvegicus [6] = assay: Biodistribution in muscle of immature female rat after 12 hour administration of 3 micro Ci (111 kBq) in the absence of 60 microg estradiol; type: ADME, organism-based, Muscle tissue; conditions: in vivo; summary of the method: as §2
Rattus norvegicus [7] = assay: Biodistribution in uterus of immature female rat after 1 hr administration of 3 micro Ci (111 kBq) in the absence of 60 microg estradiol; type: ADME, organism-based; conditions: in vivo
Summary of the method: (§4)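 Immature female Long Evans rats (21–24 days, 45–70 g), 3–5 per group, unanesthetized in retention cages, given 3 μCi (111 kBq) 125I-labeled steroid by lateral tail vein. Vehicle: ethanol diluted with saline containing 1% Tween-80, final ethanol 9%. +E2 group co-injected 60 μg unlabeled estradiol (1 h only). Killed under ether; tissues KCl-washed, weighed, gamma-counted. Output: %ID/g (mean, SE) and uterus to blood or nontarget (muscle, spleen, lungs) ratios.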

Rattus norvegicus [8] = assay: Biodistribution in kidney of immature female rat after 5 hour administration of 3 micro Ci (111 kBq) in the absence of 60 microg estradiol; type: ADME, organism-based; conditions: in vivo; summary of the method: as §1
Rattus norvegicus [9] = assay: Biodistribution in spleen of immature female rat after 1 hr administration of 3 micro Ci (111 kBq) in the presence of (+E2); type: ADME, organism-based; conditions: in vivo; summary of the method: as §2
Rattus norvegicus [10] = assay: Biodistribution in blood of immature female rat after 12 hour administration of 3 micro Ci (111 kBq) in the absence of 60 microg estradiol; type: ADME, organism-based; conditions: in vivo; summary of the method: as §1
Rattus norvegicus [11] = assay: Biodistribution in muscle of immature female rat after 1 hr administration of 3 micro Ci (111 kBq) in the absence of 60 microg estradiol; type: ADME, organism-based, Muscle tissue; conditions: in vivo; summary of the method: as §2
Rattus norvegicus [12] = assay: Biodistribution in thyroid of immature female rat after 1 hr administration of 3 micro Ci (111 kBq) in the absence of 60 microg estradiol; type: ADME, organism-based, Thyroid gland; conditions: in vivo; summary of the method: as §2
Rattus norvegicus [13] = assay: Biodistribution in lungs of immature female rat after 5 hour administration of 3 micro Ci (111 kBq) in the absence of 60 microg estradiol; type: ADME, organism-based, Lung; conditions: in vivo; summary of the method: as §2
Rattus norvegicus [14] = assay: Biodistribution in uterus / blood of immature female rat after 1 hr administration of 3 micro Ci (111 kBq) in the absence of 60 microg estradiol; type: ADME, organism-based; conditions: in vivo; summary of the method: as §3
Rattus norvegicus [15] = assay: Biodistribution in uterus of immature female rat after 1 hr administration of 3 micro Ci (111 kBq) in the presence of (+E2); type: ADME, organism-based; conditions: in vivo; summary of the method: as §4
Rattus norvegicus [16] = assay: Biodistribution in uterus of immature female rat after 5 hour administration of 3 micro Ci (111 kBq) in the absence of 60 microg estradiol; type: ADME, organism-based; conditions: in vivo; summary of the method: as §4
Rattus norvegicus [17] = assay: Biodistribution in uterus of immature female rat after 12 hour administration of 3 micro Ci (111 kBq) in the absence of 60 microg estradiol; type: ADME, organism-based; conditions: in vivo; summary of the method: as §4
Rattus norvegicus [18] = assay: Biodistribution in uterus / blood of immature female rat after 1 hr administration of 3 micro Ci (111 kBq) in the presence of (+E2); type: ADME, organism-based; conditions: in vivo; summary of the method: as §3
Rattus norvegicus [19] = assay: Biodistribution in uterus / spleen, muscle, lungs of immature female rat after 1 hr administration of 3 micro Ci (111 kBq) in the presence of (+E2); type: ADME, organism-based; conditions: in vivo; summary of the method: as §3
Rattus norvegicus [20] = assay: Biodistribution in blood of immature female rat after 1 hr administration of 3 micro Ci (111 kBq) in the absence of 60 microg estradiol; type: ADME, organism-based; conditions: in vivo; summary of the method: as §1
Rattus norvegicus [21] = assay: Biodistribution in uterus of immature female rat after 3 hour administration of 3 micro Ci (111 kBq) in the absence of 60 microg estradiol; type: ADME, organism-based; conditions: in vivo; summary of the method: as §4
Rattus norvegicus [22] = assay: Biodistribution in fat of immature female rat after 1 hr administration of 3 micro Ci (111 kBq) in the absence of 60 microg estradiol; type: ADME, organism-based, Adipose tissue; conditions: in vivo; summary of the method: as §1
Rattus norvegicus [23] = assay: Biodistribution in spleen of immature female rat after 5 hour administration of 3 micro Ci (111 kBq) in the absence of 60 microg estradiol; type: ADME, organism-based; conditions: in vivo; summary of the method: as §2
Rattus norvegicus [24] = assay: Biodistribution in muscle of immature female rat after 3 hour administration of 3 micro Ci (111 kBq) in the absence of 60 microg estradiol; type: ADME, organism-based, Muscle tissue; conditions: in vivo; summary of the method: as §2
[25] = target: Estrogen receptor (Mus musculus) (UniProt O08537+P19785); assay: Relative binding affinity (RBA) against murine cytoplasmic estrogen receptor incubated at 0-4 degree Celsius for 18 hours; type: protein assay
Sequence of Estrogen receptor (Mus musculus) (O08537 whole entry, looked up): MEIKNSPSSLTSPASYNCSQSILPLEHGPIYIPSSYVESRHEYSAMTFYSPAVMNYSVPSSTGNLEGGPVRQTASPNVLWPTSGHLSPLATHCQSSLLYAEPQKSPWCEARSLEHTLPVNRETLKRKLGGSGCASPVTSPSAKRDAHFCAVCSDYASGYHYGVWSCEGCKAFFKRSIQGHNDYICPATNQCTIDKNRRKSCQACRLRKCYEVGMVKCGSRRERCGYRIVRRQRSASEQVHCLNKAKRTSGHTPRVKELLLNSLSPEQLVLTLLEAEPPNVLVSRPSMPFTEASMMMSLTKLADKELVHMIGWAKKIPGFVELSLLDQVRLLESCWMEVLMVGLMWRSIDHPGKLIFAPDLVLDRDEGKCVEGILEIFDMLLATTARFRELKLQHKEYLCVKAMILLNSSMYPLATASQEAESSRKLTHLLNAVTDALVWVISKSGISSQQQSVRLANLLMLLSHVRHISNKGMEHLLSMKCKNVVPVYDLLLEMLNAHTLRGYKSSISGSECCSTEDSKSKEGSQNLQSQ
Sequence of Estrogen receptor (Mus musculus) (P19785 whole entry, looked up): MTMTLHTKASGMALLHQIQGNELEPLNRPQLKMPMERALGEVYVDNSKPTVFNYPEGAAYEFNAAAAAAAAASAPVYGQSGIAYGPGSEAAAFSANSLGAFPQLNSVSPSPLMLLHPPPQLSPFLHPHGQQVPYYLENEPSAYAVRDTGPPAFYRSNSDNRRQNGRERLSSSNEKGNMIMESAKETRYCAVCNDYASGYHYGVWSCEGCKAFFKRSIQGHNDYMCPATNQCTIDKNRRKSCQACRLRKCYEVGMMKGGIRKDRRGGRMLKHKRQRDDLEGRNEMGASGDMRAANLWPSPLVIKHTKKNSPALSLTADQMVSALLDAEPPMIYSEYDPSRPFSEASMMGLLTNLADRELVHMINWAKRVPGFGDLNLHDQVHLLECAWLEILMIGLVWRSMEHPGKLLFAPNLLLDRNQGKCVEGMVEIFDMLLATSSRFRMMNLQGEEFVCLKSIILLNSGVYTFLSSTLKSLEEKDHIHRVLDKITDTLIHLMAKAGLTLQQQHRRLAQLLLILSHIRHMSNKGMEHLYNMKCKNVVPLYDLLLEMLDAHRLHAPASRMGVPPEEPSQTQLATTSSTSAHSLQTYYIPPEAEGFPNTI
Summary of the method: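 Competitive binding on murine uterine cytoplasmic extract with 20 nM [3H]estradiol and competitor steroids at 2 nM–20 μM, incubated 18 h at 0–4 °C. RBA = 100 × ratio of […] concentration giving 50% competition for specific binding. Mean of three experiments with SD.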

Rattus norvegicus [26] = assay: Biodistribution in lungs of immature female rat after 1 hr administration of 3 micro Ci (111 kBq) in the presence of (+E2); type: ADME, organism-based, Lung; conditions: in vivo; summary of the method: as §1
Rattus norvegicus [27] = assay: Biodistribution in blood of immature female rat after 3 hour administration of 3 micro Ci (111 kBq) in the absence of 60 microg estradiol; type: ADME, organism-based; conditions: in vivo; summary of the method: as §1
Rattus norvegicus [28] = assay: Biodistribution in uterus / spleen, muscle, lungs of immature female rat after 5 hour administration of 3 micro Ci (111 kBq) in the absence of 60 microg estradiol; type: ADME, organism-based; conditions: in vivo; summary of the method: as §4
Rattus norvegicus [29] = assay: Biodistribution in thyroid of immature female rat after 3 hour administration of 3 micro Ci (111 kBq) in the absence of 60 microg estradiol; type: ADME, organism-based, Thyroid gland; conditions: in vivo; summary of the method: as §2
Rattus norvegicus [30] = assay: Biodistribution in lungs of immature female rat after 12 hour administration of 3 micro Ci (111 kBq) in the absence of 60 microg estradiol; type: ADME, organism-based, Lung; conditions: in vivo; summary of the method: as §2

Row | ID/g (Rattus norvegicus [1]) | ID/g (Rattus norvegicus [2]) | uterus-to-nontarget tissue uptake ratio (Rattus norvegicus [3]) | ID/g (Rattus norvegicus [4]) | ID/g (Rattus norvegicus [5]) | ID/g (Rattus norvegicus [6]) | ID/g (Rattus norvegicus [7]) | ID/g (Rattus norvegicus [8]) | ID/g (Rattus norvegicus [9]) | ID/g (Rattus norvegicus [10]) | ID/g (Rattus norvegicus [11]) | ID/g (Rattus norvegicus [12]) | ID/g (Rattus norvegicus [13]) | uterus-to-blood ratio of %ID/g (Rattus norvegicus [14]) | ID/g (Rattus norvegicus [15]) | ID/g (Rattus norvegicus [16]) | ID/g (Rattus norvegicus [17]) | uterus/blood %ID/g ratio (Rattus norvegicus [18]) | uterus-to-nontarget tissue uptake ratio (Rattus norvegicus [19]) | ID/g (Rattus norvegicus [20]) | Structure (SMILES) | further results
1 | 2.28% | 0.28% | 3.3% | 0.29% | 0.21% | 0.17% | 1.03% | 0.26% | 0.45% | 0.12% | 0.61% | 78% | 0.22% | 4.49% | 0.39% | 0.63% | 0.35% | 1.34% | 1.09% | 0.29% | C[C@@H]1Cc2cc(O)c(F)cc2[C@H]2CC[C@@]3(C)[C@@H](CC[C@@]3(O)/C=C/I)[C@H]12 | ID/g (Rattus norvegicus [21]): 0.85%; ID/g (Rattus norvegicus [22]): 1.5%; ID/g (Rattus norvegicus [23]): 0.18%; ID/g (Rattus norvegicus [24]): 0.15%; RBA [25]: 12.1; ID/g (Rattus norvegicus [26]): 0.53%; ID/g (Rattus norvegicus [27]): 0.2%; uterus to nontarget tissue ratio (Rattus norvegicus [28]): 3.61%; ID/g (Rattus norvegicus [29]): 197%; ID/g (Rattus norvegicus [30]): 0.12%
2 | 3.04% | 0.85% | 8.31% | 0.82% | 0.38% | 0.37% | 10.44% | 0.58% | 0.56% | 0.24% | 1.26% | 42.2% | 0.56% | 15.19% | 0.86% | 10.22% | 6.02% | 1.65% | 1.21% | 0.71% | C[C@]12CC[C@@H]3c4ccc(O)c(F)c4CC[C@H]3[C@@H]1CC[C@@]2(O)/C=C\I | ID/g (Rattus norvegicus [21]): 7.96%; ID/g (Rattus norvegicus [22]): 4.3%; ID/g (Rattus norvegicus [23]): 0.4%; ID/g (Rattus norvegicus [24]): 0.82%; RBA [25]: 66.9; ID/g (Rattus norvegicus [26]): 1.14%; ID/g (Rattus norvegicus [27]): 0.48%; uterus to nontarget tissue ratio (Rattus norvegicus [28]): 28.59%; ID/g (Rattus norvegicus [29]): 87.39%; ID/g (Rattus norvegicus [30]): 0.8%
3 | 2.58% | 0.39% | 7.32% | 0.53% | 0.14% | 0.05% | 4.41% | 0.3% | 1% | 0.17% | 0.57% | 39% | 0.24% | 7.34% | 0.68% | 3.67% | 2.51% | 1.2% | 0.51% | 0.61% | C[C@]12CC[C@@H]3c4cc(F)c(O)cc4CC[C@H]3[C@@H]1CC[C@@]2(O)/C=C\I | ID/g (Rattus norvegicus [21]): 5.44%; ID/g (Rattus norvegicus [22]): 2.19%; ID/g (Rattus norvegicus [23]): 0.2%; ID/g (Rattus norvegicus [24]): 0.28%; RBA [25]: 53.7; ID/g (Rattus norvegicus [26]): 0.75%; ID/g (Rattus norvegicus [27]): 0.42%; uterus to nontarget tissue ratio (Rattus norvegicus [28]): 18.05%; ID/g (Rattus norvegicus [29]): 75.3%; ID/g (Rattus norvegicus [30]): 0.12%
